Assays:
[1] = test system: Rattus norvegicus; experiment: Antidiabetic activity in po dosed N-STZ 1.5 rat assessed as reduction in GHB level for 4 weeks; assay type: functional, organism-based; conditions: dose 1-3 mg/kg
Summary of the method: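 Male N-STZ-1.5 rats kept under time-restricted feeding, treated for 4 weeks; GHb measured before and after treatment and expressed also as percentage change.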

[2] = AUC in rat at 1 mg/kg, po by LC/MS/MS analysis; assay type: ADME, organism-based; set-up: dose 1 mg/kg; conditions: in vivo
Summary of the method: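 Cassette dosing, given by mouth at 1 mg/kg in 0.5% methylcellulose aqueous solution, with intravenous arm at 0.1 mg/kg, to non-fasted animals. Blood collected after dosing, plasma deproteinized and centrifuged, compound measured by LC/MS/MS.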

[3] = biological target: T1, Glucose-dependent insulinotropic receptor (Rattus norvegicus, UniProt Q7TQN8); experiment: Agonist activity at rat GPR119 expressed in CHO cells co-expressing cyclic AMP response element incubated for 2 hrs by steady-glo luciferase assay; assay type: cell-based
T1 sequence (Q7TQN8 whole entry): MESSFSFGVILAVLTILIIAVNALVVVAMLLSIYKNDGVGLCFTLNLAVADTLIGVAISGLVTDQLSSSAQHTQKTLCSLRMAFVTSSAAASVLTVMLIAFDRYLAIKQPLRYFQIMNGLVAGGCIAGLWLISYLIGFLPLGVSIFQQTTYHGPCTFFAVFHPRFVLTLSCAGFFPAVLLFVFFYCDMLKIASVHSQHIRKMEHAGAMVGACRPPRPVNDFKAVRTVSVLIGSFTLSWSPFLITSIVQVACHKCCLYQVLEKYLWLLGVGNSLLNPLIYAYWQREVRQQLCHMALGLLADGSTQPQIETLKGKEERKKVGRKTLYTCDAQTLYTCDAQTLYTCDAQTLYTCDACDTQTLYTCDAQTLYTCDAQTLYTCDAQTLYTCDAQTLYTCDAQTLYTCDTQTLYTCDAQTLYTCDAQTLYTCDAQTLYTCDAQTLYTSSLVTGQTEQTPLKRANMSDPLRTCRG
Summary of the method: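 Rat GPR119-expressing cells, cAMP-induced luciferase read with Steady-Glo after 2 h compound exposure in MEM α/HEPES/BSA buffer. Activity scaled between vehicle and a 10 µM reference agonist; EC50 mean of n = 2.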

[4] = biological target: T2, Glucose-dependent insulinotropic receptor (Mus musculus, UniProt Q7TQP3); experiment: Agonist activity at GPR119 in glucose-induced mouse L cells assessed as induction of GLP-1 secretion after 2 hrs by ELISA
T2 sequence (Q7TQP3 whole entry): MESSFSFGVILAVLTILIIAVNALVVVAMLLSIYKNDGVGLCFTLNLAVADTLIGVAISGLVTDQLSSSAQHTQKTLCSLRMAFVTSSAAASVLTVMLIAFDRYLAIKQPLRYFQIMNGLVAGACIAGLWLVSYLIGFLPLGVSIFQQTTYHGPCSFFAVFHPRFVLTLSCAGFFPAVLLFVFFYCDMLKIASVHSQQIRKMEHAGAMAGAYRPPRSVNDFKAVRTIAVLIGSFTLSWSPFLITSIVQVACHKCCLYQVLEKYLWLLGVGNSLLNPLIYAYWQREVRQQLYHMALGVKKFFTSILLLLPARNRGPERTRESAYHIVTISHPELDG
Summary of the method: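 GLUTag cells (murine L cell line) seeded at 1 × 10^4 cells/well on poly-L-lysine, switched to low-glucose DMEM overnight, washed with HBSS, then exposed to compounds in KRBH buffer with 0.2% fatty acid free BSA and 10 mmol/L glucose for 2 h at 37 °C. Active GLP-1 in supernatant by ELISA; EC50 from n = 2.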

[5] = biological target: T3, glucose-dependent insulinotropic receptor (Mesocricetus auratus, UniProt A0A1U8CD06); experiment: Agonist activity at GPR119 in glucose-induced golden hamster HIT-T15 cells assessed as increase in insulin secretion after 2 hrs by A1phaLISA; assay type: cell-based
T3 sequence (A0A1U8CD06 whole entry): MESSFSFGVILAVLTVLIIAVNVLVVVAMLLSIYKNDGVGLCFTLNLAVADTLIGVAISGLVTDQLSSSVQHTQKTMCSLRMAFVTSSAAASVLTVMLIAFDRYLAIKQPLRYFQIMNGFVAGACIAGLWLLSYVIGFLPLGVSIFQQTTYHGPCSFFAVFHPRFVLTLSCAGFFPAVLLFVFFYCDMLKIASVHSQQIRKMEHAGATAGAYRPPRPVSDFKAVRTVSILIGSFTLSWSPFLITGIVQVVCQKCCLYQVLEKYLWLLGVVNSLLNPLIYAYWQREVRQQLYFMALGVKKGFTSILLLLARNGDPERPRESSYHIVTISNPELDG
Summary of the method: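 HIT-T15 hamster β-cells seeded 5×10^4 cells/well, next day pre-incubated 2 h in KRBH buffer (0.2% BSA). Then exposed to compounds in KRBH with 0.2% fatty acid free BSA and 10 mmol/L glucose for 2 h at 37 °C; secreted insulin in supernatant quantified by AlphaLISA. EC50 reported from n = 2.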

[6] = Intrinsic clearance in rat liver microsomes at 1 uM measured after 15 to 30 mins in presence of NADPH generating system by LC/MS/MS analysis; assay type: ADME, Microsome; conditions: time 15-30 min, read-out: CLH
Summary of the method: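 Human or rat liver microsomes at 0.2 mg/mL protein in 50 mM potassium phosphate pH 7.4 with 1 µM compound; reaction started with NADPH-generating system (5 mM MgCl2, 5 mM glucose-6-phosphate, 0.5 mM β-NADP+, 1.5 units/mL G6PDH). Stopped with acetonitrile at 15 and 30 min, parent by LC/MS/MS; rate from concentration–time slope, expressed as µL/min/mg.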

[7] = biological target: T4, Glucose-dependent insulinotropic receptor (Homo sapiens, UniProt Q8TDV5); experiment: Agonist activity at human GPR119 expressed in CHO cells co-expressing cyclic AMP response element incubated for 2 hrs by steady-glo luciferase assay; assay type: cell-based
T4 sequence (Q8TDV5 whole entry): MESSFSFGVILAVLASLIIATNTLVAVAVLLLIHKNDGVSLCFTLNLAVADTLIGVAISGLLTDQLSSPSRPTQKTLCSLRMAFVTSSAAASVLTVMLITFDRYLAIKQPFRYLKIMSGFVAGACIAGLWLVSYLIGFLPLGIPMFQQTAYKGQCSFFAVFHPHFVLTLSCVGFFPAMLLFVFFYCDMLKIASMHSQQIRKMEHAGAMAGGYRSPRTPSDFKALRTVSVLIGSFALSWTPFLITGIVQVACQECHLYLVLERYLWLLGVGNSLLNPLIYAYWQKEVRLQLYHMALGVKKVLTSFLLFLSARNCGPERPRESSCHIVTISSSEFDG
Summary of the method: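 CHO cells stably expressing human GPR119, seeded at 10,000 cells/well in MEM α with 500 µg/mL Geneticin overnight, then exposed to graded compound concentrations in MEM α/20 mmol/L HEPES/0.1% BSA for 2 h. cAMP-driven luciferase read with Steady-Glo. Response normalized between vehicle and a 10 µM reference agonist; EC50 as mean of n = 2.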

CC(C)c1noc(N2CCC(Oc3cc(N4CCc5cc(N6CCC[C@H](O)C6=O)ccc54)ncn3)CC2)n1
Activity [1]: Dose-dependent effect
AUC [2]: 1670 ng·h/mL
EC50 [3]: 120 nM
EC50 [4]: 19 nM
EC50 [5]: 25 nM
microsomal CLint at 1 µM [6]: 1 µL/min/mg
EC50 [7]: 16 nM

— ChEMBL document CHEMBL4715912, “Discovery of a novel series of indolinylpyrimidine-based GPR119 agonists: Elimination of ether-a-go-go-related gene liability using a hydrogen bond acceptor-focused approach” (Bioorg Med Chem, 2021)
